Measurements from ChEMBL document CHEMBL6071194, “Building Metabolically Stable and Potent Anti-HIV Thioether-Lipid Analogues of Tenofovir Exalidex: A thorough Pharmacological Analysis” (J Med Chem, 2024).

Assays:
[1] = Therapeutic index, ratio of CC50 for HEK293T cells to IC50 for HIV-1 sub-type-C MJ4 infected in HEK293T cells; assay type: toxicity, cell-based; settings: human, read-out: Ratio CC50/IC50
Method in brief: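 HEK293T cells (2 × 10⁴/well) with HSA-formulated compound (5:1 molar), 3-fold dilutions, 48 h at 37 °C. […] IC50 from luciferase after single-cycle infection with HIV-like particles carrying MJ4 subtype C RT/IN, over the noncytotoxic range.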

[2] = Stability in human liver microsomes assessed as compound remaining at 3 uM pretreated for 5 mins followed by NADPH addition measured upto 120 mins by LC-MS/MS analysis; assay type: ADME, Microsome; settings: 2.083 h, time < 125 min
Method in brief: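 Human liver microsomes (1 mg/mL) in 100 mM potassium phosphate were preincubated with 3 µM test compound (final) at 37 °C for 5 min, then started with NADPH. Duplicate aliquots at 0, 15, 30, 60 and 120 min were quenched in cold MeOH with internal standard and analysed by LC–MS/MS. Values were normalized to 0 min; a no-NADPH control was read at 120 min.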

[3] = Ratio of AUC (0 to 24 hrs) of prodrug to TFV metabolite in C57BL/6 mouse plasma at 10 mg/kg, po measured for 24 hrs by LC-MS/MS analysis; assay type: ADME, organism-based; settings: in vivo
Method in brief: (§1)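 Male C57BL/6 mice (8–12 weeks, 20–30 g) got a single gavage of 10 mg/kg in 10% EtOH/90% olive oil, n = 3 per time point with sparse sampling. Retro-orbital blood was taken at 0.25–24 h and plasma spun off. Prodrug and TFV were measured by LC–MS/MS.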

[4] = Prodrug conversion in C57BL/6 mouse liver assessed as Cmax of TFV metabolite at 10 mg/kg, po measured for 24 hrs by LC-MS/MS analysis; assay type: ADME, organism-based; settings: in vivo
Method in brief: (§2)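 After a single 10 mg/kg gavage (10% EtOH/90% olive oil) in male C57BL/6 mice, liver, kidney and brain were collected at 1, 4 and 24 h (n = 3 per time point). Tissues were rinsed in ice-cold saline and homogenized in ice-cold PBS pH 7.4 (3× weight for brain, 5× for liver and kidney). Prodrug and TFV were measured by LC–MS/MS; AUC0–24h by the linear trapezoidal rule.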

[5] = Prodrug conversion in C57BL/6 mouse kidney assessed as AUC (0 to 24 hrs) of TFV metabolite at 10 mg/kg, po measured for 24 hrs by LC-MS/MS analysis; assay type: ADME, organism-based; settings: in vivo; method in brief: as §2
[6] = Prodrug conversion in C57BL/6 mouse plasma assessed as Tmax of TFV metabolite at 10 mg/kg, po measured for 24 hrs by LC-MS/MS analysis; assay type: ADME, organism-based; settings: in vivo; method in brief: as §1
[7] = Volume of distribution in C57BL/6 mouse plasma at 10 mg/kg, po measured for 24 hrs by LC-MS/MS analysis; assay type: ADME, organism-based; settings: in vivo; method in brief: as §1
[8] = Half life in C57BL/6 mouse plasma at 10 mg/kg, po measured for 24 hrs by LC-MS/MS analysis; assay type: ADME, organism-based; settings: in vivo; method in brief: as §1
[9] = Prodrug conversion in C57BL/6 mouse plasma assessed as AUC (0 to 24 hrs) of TFV metabolite at 10 mg/kg, po measured for 24 hrs by LC-MS/MS analysis; assay type: ADME, organism-based; settings: in vivo; method in brief: as §1
[10] = Prodrug conversion in C57BL/6 mouse kidney assessed as Tmax of TFV metabolite at 10 mg/kg, po measured for 24 hrs by LC-MS/MS analysis; assay type: ADME, organism-based; settings: in vivo; method in brief: as §2
[11] = Ratio of AUC (0 to 24 hrs) of prodrug to TFV metabolite in C57BL/6 mouse kidney at 10 mg/kg, po measured for 24 hrs by LC-MS/MS analysis; assay type: ADME, organism-based; settings: in vivo; method in brief: as §2
[12] = Tmax in C57BL/6 mouse kidney at 10 mg/kg, po measured for 24 hrs by LC-MS/MS analysis; assay type: ADME, organism-based; method in brief: as §2
[13] = Prodrug conversion in C57BL/6 mouse plasma assessed as Cmax of TFV metabolite at 10 mg/kg, po measured for 24 hrs by LC-MS/MS analysis; assay type: ADME, organism-based; settings: in vivo; method in brief: as §1
[14] = Clearance in C57BL/6 mouse plasma at 10 mg/kg, po measured for 24 hrs by LC-MS/MS analysis; assay type: ADME, organism-based; settings: in vivo; method in brief: as §1
[15] = Prodrug conversion in C57BL/6 mouse liver assessed as Tmax of TFV metabolite at 10 mg/kg, po measured for 24 hrs by LC-MS/MS analysis; assay type: ADME, organism-based; settings: in vivo; method in brief: as §2
[16] = Prodrug conversion in C57BL/6 mouse liver assessed as AUC (0 to 24 hrs) of TFV metabolite at 10 mg/kg, po measured for 24 hrs by LC-MS/MS analysis; assay type: ADME, organism-based; settings: in vivo; method in brief: as §2
[17] = Tmax in C57BL/6 mouse liver at 10 mg/kg, po measured for 24 hrs by LC-MS/MS analysis; assay type: ADME, organism-based; method in brief: as §2
[18] = Ratio of AUC (0 to 24 hrs) of prodrug to TFV metabolite in C57BL/6 mouse liver at 10 mg/kg, po measured for 24 hrs by LC-MS/MS analysis; assay type: ADME, organism-based; settings: in vivo; method in brief: as §2
[19] = Clearance in C57BL/6 mouse plasma at 3 mg/kg, iv measured for 8 hrs by LC-MS/MS analysis; assay type: ADME, organism-based; settings: in vivo
Method in brief: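 Male C57BL/6 mice got a single 3 mg/kg i.v. dose in 10% PEG-300, 10% Solutol HS-15 and 80% saline, n = 3 per time point. Retro-orbital blood was taken at 0.1–8 h and plasma prodrug measured by LC–MS/MS. AUC0–8h used the trapezoidal rule; Cl = Dose/AUC0–8h.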

[20] = Prodrug conversion in C57BL/6 mouse kidney assessed as Cmax of TFV metabolite at 10 mg/kg, po measured for 24 hrs by LC-MS/MS analysis; assay type: ADME, organism-based; settings: in vivo; method in brief: as §2
[21] = Tmax in C57BL/6 mouse brain at 10 mg/kg, po measured for 24 hrs by LC-MS/MS analysis; assay type: ADME, organism-based; method in brief: as §2

SMILES: CCCCSCCCCCCCCCCCCCCCOP(=O)(O)CO[C@H](C)Cn1cnc2c(N)ncnc21
- selectivity ratio [1]: > 331

SMILES: CCCCCCCCCCCCCCCCCSCCOP(=O)(O)CO[C@H](C)Cn1cnc2c(N)ncnc21
- selectivity ratio [1]: 7150

SMILES: C[C@H](Cn1cnc2c(N)ncnc21)OCP(=O)(O)OCCCSCCCCCCCCCCC#CC1CCCCC1
- selectivity ratio [1]: > 7580

SMILES: COC(=O)CCCCCCCCCCCCCCCSCCCOP(=O)(O)CO[C@H](C)Cn1cnc2c(N)ncnc21
- selectivity ratio [1]: > 70

SMILES: CCCCCCCCCCCCSCCCOP(=O)(O)CO[C@H](C)Cn1cnc2c(N)ncnc21
- selectivity ratio [1]: > 532

SMILES: C[C@H](Cn1cnc2c(N)ncnc21)OCP(=O)(O)OCCCSCCCCCCCCCCCOc1ccccc1.N
- selectivity ratio [1]: > 8060
- Stability [2]: 69%

SMILES: C[C@H](Cn1cnc2c(N)ncnc21)OCP(=O)(O)OCCCSCCCCCCCCCCCCC1CCCCC1.N
- selectivity ratio [1]: > 2000
- Ratio [3]: 1.44
- Cmax [4]: 3900 ng/mL
- AUC [5]: 22100 ng·h/mL
- Tmax [6]: 4 h
- Vd [7]: 228 L/kg
- t1/2 [8]: 3.07 h
- AUC [9]: 740 ng·h/mL
- Tmax [10]: 24 h
- Ratio [11]: 0.488
- Tmax [12]: 4 h
- Cmax [13]: 47.8 ng/mL
- CL [14]: 85.8 mL/min/kg
- Tmax [15]: 24 h
- AUC [16]: 66600 ng·h/mL
- Tmax [17]: 4 h
- Ratio [18]: 0.411
- CL [19]: 85.8 mL/min/kg

SMILES: C[C@H](Cn1cnc2c(N)ncnc21)OCP(=O)(O)OCCCSCCCCCCCCCCCCC#CC(C)(C)C
- selectivity ratio [1]: > 516

SMILES: C[C@H](Cn1cnc2c(N)ncnc21)OCP(=O)(O)OCCCSCCCCCCCCCCCCc1ccc(F)cc1.N
- selectivity ratio [1]: > 11100
- Cmax [4]: 3980 ng/mL
- AUC [5]: 23800 ng·h/mL
- Tmax [6]: 4 h
- Cmax [20]: 1420 ng/mL
- AUC [9]: 635 ng·h/mL
- Tmax [10]: 24 h
- Ratio [11]: 0.322
- Tmax [12]: 4 h
- CL [14]: 134 mL/min/kg
- Tmax [15]: 24 h
- AUC [16]: 72500 ng·h/mL
- Ratio [18]: 0.877
- CL [19]: 134 mL/min/kg
- Tmax [21]: 4 h

SMILES: CCCCCCCCCCSCCCCCCCCCOP(=O)(O)CO[C@H](C)Cn1cnc2c(N)ncnc21
- selectivity ratio [1]: > 1720

SMILES: C[C@H](Cn1cnc2c(N)ncnc21)OCP(=O)(O)OCCCSCCCCCCCCCCCCc1ccccc1
- selectivity ratio [1]: > 12500

SMILES: CCCCCCCCCCCCCSCCCCCCOP(=O)(O)CO[C@H](C)Cn1cnc2c(N)ncnc21
- selectivity ratio [1]: > 1370

SMILES: CCCCCCCSCCCCCCCCCCCCOP(=O)(O)CO[C@H](C)Cn1cnc2c(N)ncnc21
- selectivity ratio [1]: > 296
